{"source": "ChEMBL document CHEMBL1250451", "about": "“Mechanistic insights into a Ca2+-dependent family of alpha-mannosidases in a human gut symbiont” (Nat Chem Biol, 2010)", "format_in_all_cases": "protein assay", "key": {"[1]": {"biological_target": "Alpha-1,2-mannosidase (BT_3994) (Bacteroides thetaiotaomicron, UniProt Q8A0M7)", "sequence (Q8A0M7 whole entry, change not shown)": "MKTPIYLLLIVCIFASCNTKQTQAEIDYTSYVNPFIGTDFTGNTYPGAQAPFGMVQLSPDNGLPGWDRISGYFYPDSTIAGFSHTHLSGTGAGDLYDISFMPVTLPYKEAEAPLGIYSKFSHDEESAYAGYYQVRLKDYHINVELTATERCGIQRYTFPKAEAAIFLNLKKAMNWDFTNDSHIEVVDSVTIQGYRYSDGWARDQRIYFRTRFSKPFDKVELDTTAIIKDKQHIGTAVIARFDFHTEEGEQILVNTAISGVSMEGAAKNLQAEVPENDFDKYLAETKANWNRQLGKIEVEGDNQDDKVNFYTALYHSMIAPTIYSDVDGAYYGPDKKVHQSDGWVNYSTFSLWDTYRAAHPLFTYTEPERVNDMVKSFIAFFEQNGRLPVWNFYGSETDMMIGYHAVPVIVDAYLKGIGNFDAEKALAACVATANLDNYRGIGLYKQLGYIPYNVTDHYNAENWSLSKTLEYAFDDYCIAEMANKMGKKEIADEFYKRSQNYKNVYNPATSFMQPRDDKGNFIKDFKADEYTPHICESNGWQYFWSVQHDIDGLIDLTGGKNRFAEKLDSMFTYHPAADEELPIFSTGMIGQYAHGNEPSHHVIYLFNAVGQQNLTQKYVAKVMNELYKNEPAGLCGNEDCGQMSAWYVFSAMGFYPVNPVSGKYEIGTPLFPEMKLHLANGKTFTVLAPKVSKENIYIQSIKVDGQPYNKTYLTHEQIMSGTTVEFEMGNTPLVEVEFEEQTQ", "test": "Inhibition of Bacteroides thetaiotaomicron GH92 alpha-mannosidase 3994 assessed as reduction of mannose release using 4NP-mannopyranoside substrate", "how_it_was_run": "(§1)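 Recombinant His-tagged GH92 enzymes were expressed in E. coli Tuner or B834 and purified by IMAC. Mannose release was measured at 37 °C in 100 mM MOPS, pH 7.0, with 2 mM CaCl2. The read-out was a coupled-enzyme mannose detection system with ATP and NADP+ at 1 mM, following NADPH at 340 nm. At least five inhibitor concentrations were tested, with substrate ≪ Km. Ki was taken from the x-intercept of […] versus inhibitor concentration.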"}, "[2]": {"biological_target": "Alpha-1,2-mannosidase (BT_2948) (Bacteroides thetaiotaomicron, UniProt Q8A3K6)", "test": "Inhibition of Bacteroides thetaiotaomicron GH92 alpha-mannosidase 2948 assessed as reduction of mannose release using 4NP-mannopyranoside substrate", "how_it_was_run": "as §1"}, "[3]": {"biological_target": "Alpha-1,2-mannosidase family protein (BT_4093) (Bacteroides thetaiotaomicron, UniProt Q8A0C8)", "test": "Inhibition of Bacteroides thetaiotaomicron GH92 alpha-mannosidase 4093 assessed as reduction of mannose release using 4NP-mannopyranoside substrate", "how_it_was_run": "as §1"}, "[4]": {"biological_target": "Glycoside hydrolase family 92 (BT_3963) (Bacteroides thetaiotaomicron, UniProt Q8A0Q8)", "test": "Inhibition of Bacteroides thetaiotaomicron GH92 alpha-mannosidase 3963 assessed as reduction of mannose release using 4NP-mannopyranoside substrate", "how_it_was_run": "as §1"}, "[5]": {"biological_target": "Glycoside hydrolase family 92 (BT_3962) (Bacteroides thetaiotaomicron, UniProt Q8A0Q9)", "test": "Inhibition of Bacteroides thetaiotaomicron GH92 alpha-mannosidase 3962 assessed as reduction of mannose release using 4NP-mannopyranoside substrate", "how_it_was_run": "as §1"}, "[6]": {"biological_target": "Alpha-1,2-mannosidase (BT_4092) (Bacteroides thetaiotaomicron, UniProt Q8A0C9)", "sequence (Q8A0C9 whole entry, change not shown)": "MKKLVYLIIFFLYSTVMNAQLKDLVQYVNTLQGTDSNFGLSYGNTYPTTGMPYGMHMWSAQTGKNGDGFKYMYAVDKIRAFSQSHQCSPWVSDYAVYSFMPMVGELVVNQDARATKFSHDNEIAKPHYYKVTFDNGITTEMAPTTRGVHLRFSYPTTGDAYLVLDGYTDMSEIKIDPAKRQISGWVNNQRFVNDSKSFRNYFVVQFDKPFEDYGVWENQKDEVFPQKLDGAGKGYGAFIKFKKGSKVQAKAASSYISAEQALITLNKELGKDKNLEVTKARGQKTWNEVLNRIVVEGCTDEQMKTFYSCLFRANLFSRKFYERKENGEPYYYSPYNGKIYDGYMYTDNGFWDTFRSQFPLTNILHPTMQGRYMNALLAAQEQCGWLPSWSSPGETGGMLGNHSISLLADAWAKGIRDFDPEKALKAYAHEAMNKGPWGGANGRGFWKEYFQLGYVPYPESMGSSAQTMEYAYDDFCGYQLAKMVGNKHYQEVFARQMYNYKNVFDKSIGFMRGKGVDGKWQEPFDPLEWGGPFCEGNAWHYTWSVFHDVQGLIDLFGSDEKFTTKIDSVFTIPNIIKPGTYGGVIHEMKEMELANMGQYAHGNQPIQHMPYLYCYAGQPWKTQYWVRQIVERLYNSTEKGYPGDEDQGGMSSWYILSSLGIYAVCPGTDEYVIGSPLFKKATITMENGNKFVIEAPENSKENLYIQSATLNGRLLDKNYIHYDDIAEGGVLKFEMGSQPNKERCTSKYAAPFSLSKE", "test": "Inhibition of Bacteroides thetaiotaomicron GH92 alpha-mannosidase 4092 assessed as reduction of mannose release using 4NP-mannopyranoside substrate", "how_it_was_run": "as §1"}, "[7]": {"biological_target": "Alpha-1,2-mannosidase (BT_3965) (Bacteroides thetaiotaomicron, UniProt Q8A0Q6)", "test": "Inhibition of Bacteroides thetaiotaomicron GH92 alpha-mannosidase 3965 assessed as reduction of mannose release using 4NP-mannopyranoside substrate", "how_it_was_run": "as §1"}, "[8]": {"biological_target": "Alpha-1,2-mannosidase, putative (BT_3130) (Bacteroides thetaiotaomicron, UniProt Q8A325)", "test": "Inhibition of Bacteroides thetaiotaomicron GH92 alpha-mannosidase 3130 assessed as reduction of mannose release using 4NP-mannopyranoside substrate", "how_it_was_run": "as §1"}, "[9]": {"biological_target": "T1, Alpha-1,2-mannosidase (BT_2199) (Bacteroides thetaiotaomicron, UniProt Q8A5N9)", "T1 sequence (Q8A5N9 whole entry)": "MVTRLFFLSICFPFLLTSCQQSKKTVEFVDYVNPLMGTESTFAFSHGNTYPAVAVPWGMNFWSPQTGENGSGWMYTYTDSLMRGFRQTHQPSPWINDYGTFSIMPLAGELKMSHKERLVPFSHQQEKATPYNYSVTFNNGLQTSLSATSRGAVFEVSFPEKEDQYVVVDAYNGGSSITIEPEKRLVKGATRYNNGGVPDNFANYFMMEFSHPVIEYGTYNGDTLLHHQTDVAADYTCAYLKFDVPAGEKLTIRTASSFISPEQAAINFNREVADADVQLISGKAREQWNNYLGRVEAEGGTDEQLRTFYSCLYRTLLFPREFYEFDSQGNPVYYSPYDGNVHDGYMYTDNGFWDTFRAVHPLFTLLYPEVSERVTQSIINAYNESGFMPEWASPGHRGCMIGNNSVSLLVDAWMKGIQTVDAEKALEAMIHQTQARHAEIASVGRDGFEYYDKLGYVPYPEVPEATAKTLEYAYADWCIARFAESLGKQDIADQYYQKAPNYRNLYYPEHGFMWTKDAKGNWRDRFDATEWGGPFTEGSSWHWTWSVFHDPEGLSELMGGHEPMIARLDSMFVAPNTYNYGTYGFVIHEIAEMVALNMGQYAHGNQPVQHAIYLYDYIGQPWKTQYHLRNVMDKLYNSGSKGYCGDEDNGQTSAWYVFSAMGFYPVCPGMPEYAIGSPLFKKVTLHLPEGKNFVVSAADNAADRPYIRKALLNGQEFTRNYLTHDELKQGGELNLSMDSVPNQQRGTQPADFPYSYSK", "test": "Inhibition of Bacteroides thetaiotaomicron GH92 alpha-mannosidase 2199 assessed as reduction of mannose release using 4NP-mannopyranoside substrate", "how_it_was_run": "(§2)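 Recombinant enzymes expressed in E. coli. Bt3990 was purified by IMAC, anion exchange and size exclusion; Bt2199 by IMAC only. Ki was measured with at least five inhibitor concentrations at a substrate concentration ≪ Km for each enzyme. Ki was taken as the x-axis intercept of a plot of […] against inhibitor concentration.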"}, "[10]": {"biological_target": "Alpha-1,2-mannosidase (BT_3991) (Bacteroides thetaiotaomicron, UniProt Q8A0N0)", "test": "Inhibition of Bacteroides thetaiotaomicron GH92 alpha-mannosidase 3991 assessed as reduction of mannose release using 4NP-mannopyranoside substrate", "how_it_was_run": "as §1"}, "[11]": {"biological_target": "Alpha-1,2-mannosidase (BT_3858) (Bacteroides thetaiotaomicron, UniProt Q8A113)", "sequence (Q8A113 whole entry, change not shown)": "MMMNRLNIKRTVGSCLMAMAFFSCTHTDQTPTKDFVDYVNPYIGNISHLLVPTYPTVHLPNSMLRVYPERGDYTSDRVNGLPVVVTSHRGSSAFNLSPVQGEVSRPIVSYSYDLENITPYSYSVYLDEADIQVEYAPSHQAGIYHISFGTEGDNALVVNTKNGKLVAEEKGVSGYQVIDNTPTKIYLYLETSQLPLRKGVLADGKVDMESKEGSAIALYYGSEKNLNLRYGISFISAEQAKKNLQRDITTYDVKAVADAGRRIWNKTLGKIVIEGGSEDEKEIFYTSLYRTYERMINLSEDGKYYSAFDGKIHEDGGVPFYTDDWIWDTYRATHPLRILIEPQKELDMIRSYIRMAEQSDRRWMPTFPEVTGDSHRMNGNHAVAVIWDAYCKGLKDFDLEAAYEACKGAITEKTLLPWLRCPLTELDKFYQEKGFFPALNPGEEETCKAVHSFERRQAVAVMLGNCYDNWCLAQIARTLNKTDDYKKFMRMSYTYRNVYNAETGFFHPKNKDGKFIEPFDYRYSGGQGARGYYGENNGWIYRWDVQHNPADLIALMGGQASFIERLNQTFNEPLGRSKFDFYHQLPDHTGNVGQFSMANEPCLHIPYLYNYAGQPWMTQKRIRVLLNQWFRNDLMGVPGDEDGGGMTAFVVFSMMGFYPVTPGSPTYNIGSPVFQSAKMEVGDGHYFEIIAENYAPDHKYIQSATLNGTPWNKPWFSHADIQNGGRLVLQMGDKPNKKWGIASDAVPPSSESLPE", "test": "Inhibition of Bacteroides thetaiotaomicron GH92 alpha-mannosidase 3858 assessed as reduction of mannose release using 4NP-mannopyranoside substrate", "how_it_was_run": "as §1"}, "[12]": {"biological_target": "Alpha-1,2-mannosidase (BT_1878) (Bacteroides thetaiotaomicron, UniProt Q8A6K3)", "sequence (Q8A6K3 whole entry, change not shown)": "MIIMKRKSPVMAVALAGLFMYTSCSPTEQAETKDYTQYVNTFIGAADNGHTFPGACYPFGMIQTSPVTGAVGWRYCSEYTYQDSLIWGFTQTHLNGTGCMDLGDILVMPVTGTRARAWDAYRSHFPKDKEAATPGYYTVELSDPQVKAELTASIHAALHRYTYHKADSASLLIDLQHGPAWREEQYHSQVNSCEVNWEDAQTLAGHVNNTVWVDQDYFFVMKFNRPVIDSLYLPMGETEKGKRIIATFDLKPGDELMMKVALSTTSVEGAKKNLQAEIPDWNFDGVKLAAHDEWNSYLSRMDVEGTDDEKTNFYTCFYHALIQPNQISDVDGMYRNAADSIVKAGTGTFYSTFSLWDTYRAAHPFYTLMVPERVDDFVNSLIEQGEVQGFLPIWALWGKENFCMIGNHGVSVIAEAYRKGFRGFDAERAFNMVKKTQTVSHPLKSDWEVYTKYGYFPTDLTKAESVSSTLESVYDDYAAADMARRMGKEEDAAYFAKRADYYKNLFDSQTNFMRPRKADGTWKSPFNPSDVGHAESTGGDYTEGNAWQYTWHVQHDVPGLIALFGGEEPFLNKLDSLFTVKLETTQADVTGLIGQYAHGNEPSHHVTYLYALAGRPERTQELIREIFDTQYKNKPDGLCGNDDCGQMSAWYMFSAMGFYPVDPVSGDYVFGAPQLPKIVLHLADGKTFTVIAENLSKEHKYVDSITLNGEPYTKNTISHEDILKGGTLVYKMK", "test": "Inhibition of Bacteroides thetaiotaomicron GH92 alpha-mannosidase 1878 assessed as reduction of mannose release using 4NP-mannopyranoside substrate", "how_it_was_run": "as §1"}, "[13]": {"biological_target": "Alpha-1,2-mannosidase, putative (BT_4073) (Bacteroides thetaiotaomicron, UniProt Q8A0E8)", "sequence (Q8A0E8 whole entry, change not shown)": "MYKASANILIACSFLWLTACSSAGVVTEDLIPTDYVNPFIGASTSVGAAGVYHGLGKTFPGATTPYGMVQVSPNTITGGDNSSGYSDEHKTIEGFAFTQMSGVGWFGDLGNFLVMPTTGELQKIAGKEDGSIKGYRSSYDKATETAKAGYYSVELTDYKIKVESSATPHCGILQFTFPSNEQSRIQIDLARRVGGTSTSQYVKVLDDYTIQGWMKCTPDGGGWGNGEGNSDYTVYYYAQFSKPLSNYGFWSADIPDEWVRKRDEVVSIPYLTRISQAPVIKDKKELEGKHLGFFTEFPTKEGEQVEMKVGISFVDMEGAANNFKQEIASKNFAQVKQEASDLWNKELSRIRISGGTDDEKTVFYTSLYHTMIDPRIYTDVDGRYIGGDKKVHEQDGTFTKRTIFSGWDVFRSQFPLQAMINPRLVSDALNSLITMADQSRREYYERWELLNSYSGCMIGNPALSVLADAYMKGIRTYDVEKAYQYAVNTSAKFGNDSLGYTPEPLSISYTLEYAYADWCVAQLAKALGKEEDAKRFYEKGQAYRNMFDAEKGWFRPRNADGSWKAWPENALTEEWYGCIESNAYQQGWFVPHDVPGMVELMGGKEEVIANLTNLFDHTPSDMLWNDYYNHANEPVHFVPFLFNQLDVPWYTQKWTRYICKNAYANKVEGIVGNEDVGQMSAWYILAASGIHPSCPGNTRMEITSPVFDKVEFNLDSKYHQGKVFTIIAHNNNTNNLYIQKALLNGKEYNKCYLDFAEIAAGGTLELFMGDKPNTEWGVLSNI", "test": "Inhibition of Bacteroides thetaiotaomicron GH92 alpha-mannosidase 4073 assessed as reduction of mannose release using 4NP-mannopyranoside substrate", "how_it_was_run": "as §1"}, "[14]": {"biological_target": "Alpha-1,2-mannosidase family protein (BT_1032) (Bacteroides thetaiotaomicron, UniProt Q8A8Y5)", "sequence (Q8A8Y5 whole entry, change not shown)": "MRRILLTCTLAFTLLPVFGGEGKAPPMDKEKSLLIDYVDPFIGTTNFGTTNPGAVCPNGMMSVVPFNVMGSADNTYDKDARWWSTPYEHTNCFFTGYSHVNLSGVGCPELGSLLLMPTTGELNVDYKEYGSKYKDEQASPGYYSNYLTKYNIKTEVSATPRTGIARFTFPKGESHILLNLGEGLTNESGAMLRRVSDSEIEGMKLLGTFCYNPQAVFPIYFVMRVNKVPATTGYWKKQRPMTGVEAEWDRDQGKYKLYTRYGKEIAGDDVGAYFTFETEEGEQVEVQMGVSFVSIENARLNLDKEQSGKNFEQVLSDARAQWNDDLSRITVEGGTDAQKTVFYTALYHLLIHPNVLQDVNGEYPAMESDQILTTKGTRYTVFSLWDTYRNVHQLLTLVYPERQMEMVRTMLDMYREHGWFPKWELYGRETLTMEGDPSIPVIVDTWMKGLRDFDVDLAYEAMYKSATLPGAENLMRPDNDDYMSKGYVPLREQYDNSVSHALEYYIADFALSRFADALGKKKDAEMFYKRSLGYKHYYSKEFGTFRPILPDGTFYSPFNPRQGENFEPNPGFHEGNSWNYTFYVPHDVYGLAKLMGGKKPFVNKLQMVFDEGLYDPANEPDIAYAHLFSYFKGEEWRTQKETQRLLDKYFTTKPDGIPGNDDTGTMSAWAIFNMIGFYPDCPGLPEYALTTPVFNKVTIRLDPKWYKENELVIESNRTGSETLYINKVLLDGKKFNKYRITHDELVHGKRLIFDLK", "test": "Inhibition of Bacteroides thetaiotaomicron GH92 alpha-mannosidase 1032 assessed as reduction of mannose release using 4NP-mannopyranoside substrate", "how_it_was_run": "as §1"}, "[15]": {"biological_target": "Alpha-1,2-mannosidase (BT_3784) (Bacteroides thetaiotaomicron, UniProt Q8A182)", "test": "Inhibition of Bacteroides thetaiotaomicron GH92 alpha-mannosidase 3784 assessed as reduction of mannose release using 4NP-mannopyranoside substrate", "how_it_was_run": "as §1"}, "[16]": {"biological_target": "Alpha-1,2-mannosidase (BT_3990) (Bacteroides thetaiotaomicron, UniProt Q8A0N1)", "test": "Inhibition of Bacteroides thetaiotaomicron GH92 alpha-mannosidase 3990 assessed as reduction of mannose release using 4NP-mannopyranoside substrate", "how_it_was_run": "as §2"}, "[17]": {"substrate": "O=[N+]([O-])c1ccc(O[C@H]2O[C@H](CO)[C@@H](O)[C@H](O)[C@@H]2O)cc1", "test": "(§3) Activity of Bacteroides thetaiotaomicron GH92 alpha-mannosidase GH92 alpha-mannosidase 3990 assessed as mannose release after 16 hrs by HPLC"}, "[18]": {"substrate": "OC[C@H]1O[C@H](O[C@H]2[C@@H](O)[C@H](O)[C@@H](CO)O[C@@H]2O)[C@@H](O)[C@@H](O)[C@@H]1O", "test": "as §3"}, "[19]": {"substrate": "O=[N+]([O-])c1ccc(O[C@H]2O[C@H](CO)[C@@H](O)[C@H](O)[C@@H]2O)cc1", "test": "(§4) Ratio of Kcat to Km for Bacteroides thetaiotaomicron GH92 alpha-mannosidase GH92 alpha-mannosidase 3990 assessed as mannose release after 16 hrs by HPLC"}, "[20]": {"substrate": "OC[C@H]1O[C@H](O[C@H]2[C@@H](O)[C@H](O)[C@@H](CO)O[C@@H]2O)[C@@H](O)[C@@H](O)[C@@H]1O", "test": "as §4"}, "[21]": {"substrate": "O=[N+]([O-])c1ccc(O[C@H]2O[C@H](CO)[C@@H](O)[C@H](O)[C@@H]2O)c([N+](=O)[O-])c1", "test": "as §4"}}, "data": [{"molecule": "OC[C@@H]1[C@@H](O)[C@H](O)[C@H](O)c2nccn21", "note": "[MANNOIMIDAZOLE]", "values": [{"measurement": "Ki", "setting": "[1]", "value": 43, "unit": "µM"}, {"measurement": "Ki", "setting": "[2]", "value": 70, "unit": "µM"}, {"measurement": "Ki", "setting": "[3]", "value": 860, "unit": "µM"}, {"measurement": "Ki", "setting": "[4]", "value": 790, "unit": "µM"}, {"measurement": "Ki", "setting": "[5]", "value": 270, "unit": "µM"}, {"measurement": "Ki", "setting": "[6]", "value": 1600, "unit": "µM"}, {"measurement": "Ki", "setting": "[7]", "value": 0.4, "unit": "µM"}, {"measurement": "Ki", "setting": "[8]", "value": 1, "unit": "µM"}, {"measurement": "Ki", "setting": "[9]", "value": 90, "unit": "µM"}, {"measurement": "Ki", "setting": "[10]", "value": 46, "unit": "µM"}, {"measurement": "Ki", "setting": "[11]", "value": 260, "unit": "µM"}, {"measurement": "Ki", "setting": "[12]", "value": 1800, "unit": "µM"}, {"measurement": "Ki", "setting": "[13]", "value": 360, "unit": "µM"}, {"measurement": "Ki", "setting": "[14]", "value": 600, "unit": "µM"}, {"measurement": "Ki", "setting": "[15]", "value": 5800, "unit": "µM"}]}, {"molecule": "OC[C@H]1NC[C@@H](O)[C@@H](O)[C@@H]1O", "note": "[DEOXYMANNOJIRIMYCIN]", "values": [{"measurement": "Ki", "setting": "[16]", "value": 12000, "unit": "µM"}, {"measurement": "Ki", "setting": "[9]", "value": 13000, "unit": "µM"}]}, {"molecule": "Alpha-1,2-mannosidase (BT_3990) (Bacteroides thetaiotaomicron), Q8A0N1 (protein) MKRLLLIACILNCTLLSQAKDWTQYVNPLMGSQSTFELSTGNTYPAIARPWGMNFWTPQTGKMGDGWQYTYTANKIRGFKQTHQPSPWINDYGQFSIMPIVGQPVFDEEKRASWFAHKGEVATPYYYKVYLAEHDIVTEMTPTERAVLFRFTFPENDHSYVVVDAFDKGSYIKIIPEENKIIGYTTRNSGGVPENFKNYFIIEFDKPFTYKATVENGNLQENVAEQTTDHAGAIIGFKTRKGEQVNARIASSFISFEQAAANMNELGKDNIEQLAQKGKDAWNQVLGKIEVEGGNLDQYRTFYSCLYRSLLFPRKFYELDANGQPIHYSPYNGQVLPGYMFTDTGFWDTFRCLFPLLNLMYPSVNKEMQEGLINTYLESGFFPEWASPGHRGCMVGNNSASILVDAYMKGVKVDDIKTLYEGLIHGTENVHPEVSSTGRLGYEYYNKLGYVPYDVKINENAARTLEYAYDDWCIYRLAKELKRPKKEISLFAKRAMNYKNLFDKESKLMRGRNEDGTFQSPFSPLKWGDAFTEGNSWHYTWSVFHDPQGLIDLMGGKEMFVTMMDSVFAVPPIFDDSYYGQVIHEIREMTVMNMGNYAHGNQPIQHMIYLYDYAGQPWKAQYWLRQVMDRMYTPGPDGYCGDEDNGQTSAWYVFSALGFYPVCPGTDEYVMGTPLFKKATLHFENGNSLVIDAPNNSTENFYIDSMSFNGADHTKNYLRHEDLFKGGTIKVDMSNRPNLNRGTKEEDMPYSFSKE", "values": [{"measurement": "Km", "setting": "[17]", "value": 4200, "unit": "µM"}, {"measurement": "kcat", "setting": "[17]", "value": 0.0933, "unit": "s⁻¹"}, {"measurement": "Km", "setting": "[18]", "value": 760, "unit": "µM"}, {"measurement": "kcat", "setting": "[18]", "value": 86.7, "unit": "s⁻¹"}, {"measurement": "kcat/Km", "setting": "[19]", "value": 21.7, "unit": "M⁻¹ s⁻¹"}, {"measurement": "kcat/Km", "setting": "[20]", "value": 113000, "unit": "M⁻¹ s⁻¹"}, {"measurement": "kcat/Km", "setting": "[21]", "value": 16.7, "unit": "M⁻¹ s⁻¹"}]}]}
